In ChEMBL document CHEMBL1177847, “Combating oxidative stress in epilepsy: design, synthesis, quantum chemical studies and anticonvulsant evaluation of 1-(substituted benzylidene/ethylidene)-4-(naphthalen-1-yl)semicarbazides” (Eur J Med Chem, 2010):
Calls of active or inactive are those of the source. The rule behind the calls is not given here.

Legend:
Mus musculus [1] = assay: Neurotoxicity in ip dosed Swiss albino mouse assessed as impair in motor coordination at 300 mg/kg, ip after 4 hrs by rotarod test; type: toxicity, organism-based; parameters: dose 300 mg/kg, route intraperitoneal; conditions: in vivo
How it was run: (§1)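 Rotarod motor-impairment test in male Swiss albino mice dosed i.p. at 30, 100 or 300 mg/kg in 5% gum acacia/water. Mice that fell off the rotating rod within 30 s during pretraining were excluded. The dose at which animals fell off was recorded at 0.5 and 4 h.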

Mus musculus [2] = assay: Neurotoxicity in ip dosed Swiss albino mouse assessed as minimum dose required to cause impair in motor coordination after 0.5 hrs by rotarod test; type: toxicity, organism-based; conditions: in vivo; how it was run: as §1
Mus musculus [3] = assay: Anticonvulsant activity against maximal electroshock-induced seizures in ip dosed Swiss albino mouse assessed as minimum effective dose after 0.5 hrs; type: functional; conditions: read-out: MED
How it was run: (§2)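 Male Swiss albino mice (18–25 g) received the compound suspended in 5% gum acacia/water, i.p. at 30, 100 and 300 mg/kg (one to four animals per dose). Maximal electroshock was applied at 0.5 and 4 h. Protection meant abolition of the hind limb tonic extensor component. The lowest dose protecting half or more of the mice was recorded.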

Mus musculus [4] = assay: Anticonvulsant activity against subcutaneous pentylenetetrazole-induced seizures in Swiss albino mouse at 300 mg/kg, ip after 4 hrs; type: functional, organism-based; parameters: dose 300 mg/kg
How it was run: (§3)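 Male Swiss albino mice (18–25 g) were dosed i.p. with the compound in 5% gum acacia/water at 30, 100 or 300 mg/kg. Thirty minutes later they received PTZ 85 mg/kg (CD97) and were watched for seizures over 4 h. Readings at 0.5 and 4 h gave the lowest dose active in half or more of the animals. Myoclonic jerks were noted separately.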

Mus musculus [5] = assay: Anticonvulsant activity against maximal electroshock-induced seizures in Swiss albino mouse at 300 mg/kg, ip after 4 hrs; type: functional, organism-based; parameters: dose 300 mg/kg; how it was run: as §2
Mus musculus [6] = assay: Anticonvulsant activity against subcutaneous pentylenetetrazole-induced seizures in Swiss albino mouse at 300 mg/kg, ip after 0.5 hrs; type: functional, organism-based; parameters: dose 300 mg/kg; how it was run: as §3
Mus musculus [7] = assay: Anticonvulsant activity against maximal electroshock-induced seizures in ip dosed Swiss albino mouse assessed as minimum effective dose after 4 hrs; type: functional; conditions: read-out: MED; how it was run: as §2
Mus musculus [8] = assay: Anticonvulsant activity against subcutaneous pentylenetetrazole-induced seizures in ip dosed Swiss albino mouse assessed as minimum effective dose after 0.5 hrs; type: functional; conditions: read-out: MED; how it was run: as §3
Mus musculus [9] = assay: Anticonvulsant activity against maximal electroshock-induced seizures in Swiss albino mouse at 300 mg/kg, ip after 0.5 hrs; type: functional, organism-based; parameters: dose 300 mg/kg; how it was run: as §2
Mus musculus [10] = assay: Neurotoxicity in ip dosed Swiss albino mouse assessed as impair in motor coordination at 300 mg/kg, ip after 0.5 hrs by rotarod test; type: toxicity, organism-based; parameters: dose 300 mg/kg, route intraperitoneal; conditions: in vivo; how it was run: as §1
Mus musculus [11] = assay: Anticonvulsant activity against subcutaneous pentylenetetrazole-induced seizures in ip dosed Swiss albino mouse assessed as minimum effective dose after 4 hrs; type: functional; conditions: read-out: MED; how it was run: as §3
Rattus norvegicus = assay: Anticonvulsant activity against subcutaneous pentylenetetrazole-induced seizures in Wistar albino rat at 50 mg/kg, ip after 2 hrs; type: functional
Mus musculus [12] = assay: Restoration of SOD activity in subcutaneous pentylenetetrazole treated Swiss albino mouse brain assessed per mg of protein at 100 mg/kg, ip after 4 hrs; type: functional; conditions: route intraperitoneal
How it was run: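 The ethanol phase of an ethanol/chloroform (5:3) extract of brain supernatant was used, from PTZ-treated mice 4 h after 100 mg/kg i.p. Superoxide was generated by xanthine–xanthine oxidase at pH 10.2 with NBT, 20 min at 25 °C. The reaction was stopped with CuCl2 and read at 560 nm. One unit gives 50% inhibition of NBT reduction; results are expressed as U/mg protein. n = 6.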

Mus musculus [13] = assay: Restoration of GSH peroxidase activity in subcutaneous pentylenetetrazole treated Swiss albino mouse brain assessed per mg of protein at 100 mg/kg, ip after 4 hrs; type: functional; conditions: route intraperitoneal
How it was run: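 Brain homogenate came from PTZ-treated mice 4 h after 100 mg/kg i.p. dosing, using the 10500 × g supernatant. Samples were equilibrated 5 min at 25 °C, started with H2O2, and A340 was followed for 5 min. n = 6.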

Mus musculus [14] = assay: Restoration of GSH level in subcutaneous pentylenetetrazole treated Swiss albino mouse brain assessed per gram of tissue at 100 mg/kg, ip after 4 hrs; type: functional; conditions: route intraperitoneal
How it was run: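 Brains were taken from PTZ-treated mice 4 h after 100 mg/kg i.p. dosing. Tissue was deproteinized with an equal volume of 10% TCA for 2 h at 4 °C and centrifuged at 2000 g for 15 min. The supernatant was mixed with 0.4 M Tris (pH 8.9) containing 0.02 M EDTA, and 0.01 M DTNB was added before spectrophotometric reading. n = 6.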

Mus musculus [15] = assay: Reduction of lipid peroxidation in subcutaneous pentylenetetrazole treated Swiss albino mouse brain assessed reduction of malondialdehyde level per mg of protein at 100 mg/kg, ip after 4 hrs by TBARS assay; type: functional; conditions: route intraperitoneal
How it was run: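 PTZ-treated mice were dosed at 100 mg/kg i.p. and decapitated 4 h after the last injection. Brains were homogenized in four volumes of ice-cold 50 mM Tris-HCl, pH 7.4, and spun at 3000 × g for 15 min. TBARS in the supernatant was read at 532 nm in the upper organic layer and expressed as nmol MDA/mg protein. n = 6, mean ± S.E.M.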

Mus musculus [16] = assay: Neurotoxicity in ip dosed Swiss albino mouse assessed as minimum dose required to cause impair in motor coordination after 4 hrs by rotarod test; type: toxicity, organism-based; conditions: in vivo; how it was run: as §1
Mus musculus [17] = assay: Toxicity in subcutaneous pentylenetetrazole-induced Swiss albino mouse assessed as death at 30 to 300 mg/kg, ip after 0.5 hrs; type: organism-based; parameters: dose 30-300 mg/kg
How it was run: (§4)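 Male Swiss albino mice (18–25 g) given compound suspended in 5% gum acacia/water, i.p. at 30, 100 or 300 mg/kg, one to four animals per dose. PTZ at 85 mg/kg was injected 30 min after compound. Animals were examined 0.5 and 4 h after administration, and death following tonic extension was noted. The maximum dose was 300 mg/kg.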

Mus musculus [18] = assay: Toxicity in subcutaneous pentylenetetrazole-induced Swiss albino mouse assessed as death at 30 to 300 mg/kg, ip after 4 hrs; type: organism-based; parameters: dose 30-300 mg/kg; how it was run: as §4
Mus musculus [19] = assay: Toxicity in subcutaneous pentylenetetrazole-induced Swiss albino mouse assessed as myoclonic jerks at 100 mg/kg, ip after 0.5 hrs; type: organism-based; parameters: dose 100 mg/kg; how it was run: as §3

Row | Compound | Activity (Mus musculus [1]) | Activity (Mus musculus [2]) | minimal effective dose (Mus musculus [3]) | Activity (Mus musculus [4]) | Activity (Mus musculus [5]) | minimal effective dose (Mus musculus [7]) | minimal effective dose (Mus musculus [8]) | Activity (Mus musculus [9]) | Activity (Mus musculus [16]) | also measured
1 | C/C(=N\NC(=O)Nc1cccc2ccccc12)c1ccccc1 | Non-toxic | 100 mg/kg | 300 mg/kg | inactive | inactive |  |  |  |  | Activity (Mus musculus [6]): inactive
2 | COc1cccc(/C=N/NC(=O)Nc2cccc3ccccc23)c1 | Non-toxic | 100 mg/kg |  | inactive |  | 300 mg/kg | 100 mg/kg | inactive |  | 
3 | COc1ccc(/C=N/NC(=O)Nc2cccc3ccccc23)cc1OC | Non-toxic |  | 100 mg/kg |  |  | 100 mg/kg | 100 mg/kg |  |  | Activity (Mus musculus [10]): Non-toxic; minimal effective dose (Mus musculus [11]): 300 mg/kg; Activity (Rattus norvegicus): inactive; Activity (Mus musculus [12]): 1.45 U; Activity (Mus musculus [13]): 1.62 U; Activity (Mus musculus [14]): 18.51 µg; Activity (Mus musculus [15]): 2.53 nmol
4 | O=C(N/N=C/c1ccccc1Cl)Nc1cccc2ccccc12 |  |  |  | inactive | inactive |  | 300 mg/kg | inactive | 300 mg/kg | Activity (Mus musculus [10]): Non-toxic
5 | O=C(N/N=C/c1ccccc1)Nc1cccc2ccccc12 |  | 100 mg/kg | 300 mg/kg | inactive | inactive |  |  |  | 100 mg/kg | Activity (Mus musculus [17]): Toxic
6 | COc1ccc(OC)c(/C=N/NC(=O)Nc2cccc3ccccc23)c1 | Non-toxic | 300 mg/kg |  | inactive |  | 300 mg/kg | 300 mg/kg | inactive |  | 
7 | O=C(N/N=C/c1ccccc1O)Nc1cccc2ccccc12 |  | 300 mg/kg |  |  | inactive |  | 300 mg/kg | inactive | 300 mg/kg | Activity (Mus musculus [18]): Toxic
8 | C/C(=N\NC(=O)Nc1cccc2ccccc12)c1ccc(Cl)cc1 | Non-toxic | 300 mg/kg |  | inactive |  | 300 mg/kg | 300 mg/kg | inactive |  | 
9 | COc1cc(/C=N/NC(=O)Nc2cccc3ccccc23)ccc1O |  | 100 mg/kg | 300 mg/kg | inactive | inactive |  | 300 mg/kg |  | 100 mg/kg | 
10 | O=C(N/N=C/c1ccc(Br)cc1)Nc1cccc2ccccc12 |  | 300 mg/kg | 300 mg/kg | inactive |  | 300 mg/kg | 300 mg/kg |  | 300 mg/kg | 
11 | O=C(N/N=C/c1ccc(Cl)cc1)Nc1cccc2ccccc12 | Non-toxic | 300 mg/kg |  | inactive |  | 300 mg/kg | 300 mg/kg | inactive |  | 
12 | CN(C)c1ccc(/C=N/NC(=O)Nc2cccc3ccccc23)cc1 |  | 100 mg/kg | 100 mg/kg |  |  | 100 mg/kg |  |  | 100 mg/kg | minimal effective dose (Mus musculus [11]): 300 mg/kg; Activity (Mus musculus [19]): Toxic
